Test results: article PMC10582678 (Clinical and Translational Science, 2023)

Test: Safety, adverse events, multiple ascending doses
Assay type: in vivo, human
Conditions: for AEs / Abdominal discomfort / Constipation / Decreased leukocyte count / Decreased lymphocyte count / Decreased neutrophil count / Dermatitis allergic / Dyspepsia / Increased ALT / Increased AST / Increased blood bilirubin / Increased blood creatinine / Lethargy / Mouth ulceration / Oropharyngeal pain / Sinus arrythmia / Upper respiratory tract infection / Increased blood cholesterol / Treatment discontinuation due to AEs / Increased blood triglycerides: n (%)
How it was run: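 Safety was monitored by vital signs, clinical laboratory tests, physical examination, 12-lead ECG, AEs and SAEs. AEs were coded with MedDRA 23.1 and graded by CTCAE 5.0. Subjects were discharged 6 days after the last dose, with a follow-up visit 8–14 days after the last dose. The safety set comprised randomized subjects who received active drug or placebo and had post-dose safety data.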

[1] = 18 subjects, MAD 200 to 600 mg for 10 days

N#CN1C[C@H](n2nc(-c3ccc(Oc4ccc(Cl)cn4)cc3)c(C(N)=O)c2N)CCC12CC2 [SN1011, 5-amino-3-(4-((5-chloro-2-pyridinyl)oxy)phenyl)-1-((6R)-4-cyano-4-azaspiro[2.5]octan-6-yl)-1H-pyrazole-4-carboxamide]
3 (50.0): AEs (MAD 200 mg QD, any grade)
5 (83.3): AEs (MAD 600 mg QD, any grade)
2 (33.3): Decreased neutrophil count (MAD 400 mg QD, any grade) | Increased blood creatinine (MAD 400 mg QD, any grade) | Increased blood triglycerides (MAD 400 mg QD, any grade) | Decreased leukocyte count (MAD 600 mg QD, any grade) | Decreased neutrophil count (MAD 600 mg QD, any grade) | Dermatitis allergic (MAD 600 mg QD, any grade) | Increased blood triglycerides (MAD 600 mg QD, any grade)
33.3%: blood triglycerides increased [1]
12 (66.7): AEs (MAD All SN1011, N = 18)
5 (27.8): Decreased neutrophil count (MAD All SN1011, N = 18)
34: number of AEs [1]
6 (33.3): Increased blood triglycerides (MAD All SN1011, N = 18)
1 (5.6): Abdominal discomfort (MAD All SN1011, N = 18) | Constipation (MAD All SN1011, N = 18) | Decreased lymphocyte count (MAD All SN1011, N = 18) | Dyspepsia (MAD All SN1011, N = 18) | Lethargy (MAD All SN1011, N = 18) | Mouth ulceration (MAD All SN1011, N = 18) | Oropharyngeal pain (MAD All SN1011, N = 18) | Sinus arrythmia (MAD All SN1011, N = 18) | Upper respiratory tract infection (MAD All SN1011, N = 18)
4 (66.7): AEs (MAD 400 mg QD, any grade)
27.8%: neutrophil count decreased [1]
66.7%: subjects who experienced AEs [1]
22.2%: leucocyte count decreased [1]
4 (22.2): Decreased leukocyte count (MAD All SN1011, N = 18)
0: Abdominal discomfort (MAD 200 mg QD, any grade) | Constipation (MAD 200 mg QD, any grade) | Decreased lymphocyte count (MAD 200 mg QD, any grade) | Dermatitis allergic (MAD 200 mg QD, any grade) | Dyspepsia (MAD 200 mg QD, any grade) | Increased blood creatinine (MAD 200 mg QD, any grade) | Lethargy (MAD 200 mg QD, any grade) | Mouth ulceration (MAD 200 mg QD, any grade) | Oropharyngeal pain (MAD 200 mg QD, any grade) | Sinus arrythmia (MAD 200 mg QD, any grade) | Upper respiratory tract infection (MAD 200 mg QD, any grade) | Increased blood cholesterol (MAD 200 mg QD) | Treatment discontinuation due to AEs (MAD 200 mg QD) | Abdominal discomfort (MAD 400 mg QD, any grade) | Constipation (MAD 400 mg QD, any grade) | Decreased lymphocyte count (MAD 400 mg QD, any grade) | Dermatitis allergic (MAD 400 mg QD, any grade) | Dyspepsia (MAD 400 mg QD, any grade) | Increased ALT (MAD 400 mg QD, any grade) | Increased AST (MAD 400 mg QD, any grade) | Increased blood bilirubin (MAD 400 mg QD, any grade) | Lethargy (MAD 400 mg QD, any grade) | Mouth ulceration (MAD 400 mg QD, any grade) | Increased blood cholesterol (MAD 400 mg QD) | Treatment discontinuation due to AEs (MAD 400 mg QD) | Increased blood creatinine (MAD 600 mg QD, any grade) | Sinus arrythmia (MAD 600 mg QD, any grade) | Increased blood cholesterol (MAD 600 mg QD) | Treatment discontinuation due to AEs (MAD 600 mg QD) | Increased blood cholesterol (MAD All SN1011, N = 18) | Treatment discontinuation due to AEs (MAD All SN1011, N = 18)
61.1%: subjects with at least a treatment-related AE (TRAE) (18 subjects, MAD 200 to 600 mg, all grade 1 or 2)
1 (16.7): Decreased leukocyte count (MAD 200 mg QD, any grade) | Decreased neutrophil count (MAD 200 mg QD, any grade) | Increased ALT (MAD 200 mg QD, any grade) | Increased AST (MAD 200 mg QD, any grade) | Increased blood bilirubin (MAD 200 mg QD, any grade) | Decreased leukocyte count (MAD 400 mg QD, any grade) | Sinus arrythmia (MAD 400 mg QD, any grade) | Upper respiratory tract infection (MAD 400 mg QD, any grade) | Abdominal discomfort (MAD 600 mg QD, any grade) | Constipation (MAD 600 mg QD, any grade) | Decreased lymphocyte count (MAD 600 mg QD, any grade) | Dyspepsia (MAD 600 mg QD, any grade) | Increased ALT (MAD 600 mg QD, any grade) | Increased AST (MAD 600 mg QD, any grade) | Increased blood bilirubin (MAD 600 mg QD, any grade) | Lethargy (MAD 600 mg QD, any grade) | Mouth ulceration (MAD 600 mg QD, any grade) | Oropharyngeal pain (MAD 600 mg QD, any grade)
2 (11.1): Dermatitis allergic (MAD All SN1011, N = 18) | Increased ALT (MAD All SN1011, N = 18) | Increased AST (MAD All SN1011, N = 18) | Increased blood bilirubin (MAD All SN1011, N = 18) | Increased blood creatinine (MAD All SN1011, N = 18)
